The text below walks through data of ChEMBL document CHEMBL4020838, “The Discovery of ( S)-1-(6-(3-((4-(1-(Cyclopropanecarbonyl)piperidin-4-yl)-2-methylphenyl)amino)-2,3-dihydro-1 H-inden-4-yl)pyridin-2-yl)-5-methyl-1 H-pyrazole-4-carboxylic Acid, a Soluble Guanylate Cyclase Activator Specifically Designed for Topical Ocular Delivery as a Therapy for Glaucoma” (J Med Chem, 2018).

What all share (type): cell-based
A short description of assay [1]: Activation of HUVEC-derived soluble guanylate cyclase expressed in CHOK1 cells assessed as increase in cGMP production after 1 hr by HTRF assay. The gist of the method: (§1)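 High-throughput assay in Chinese hamster ovary cells expressing sGC. cGMP was measured across a dose range. EC50 and Emax (maximal cGMP produced) were taken from the dose-response curve.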
In general terms: Time-resolved FRET reads energy transfer from a long-lived donor to a nearby acceptor.

For assay [2], the species on record is Homo sapiens. As to the kind of experiment: Activation of HUVEC-derived soluble guanylate cyclase expressed in CHOK1 cells assessed as increase in cGMP production after 1 hr by HTRF assay relative to 1-{6-[5-chloro-2-({4-[trans-4-(trifluoromethyl)cyclohexyl]-benzyl}oxy)phenyl)pyridin-2-yl)-5-(trifluoromethyl)-1H-pyrazole-4-carboxylic acid. The gist of the method: as §1

Assay [3] is filed under the species Homo sapiens. As to the kind of experiment: Activation of soluble guanylate cyclase in human GTM3 cells assessed as increase in cGMP production after 30 mins by fluorescence assay relative to 1-{6-[5-chloro-2-({4-[trans-4-(trifluoromethyl)cyclohexyl]-benzyl}oxy)phenyl)pyridin-2-yl)-5-(trifluoromethyl)-1H-pyrazole-4-carboxylic acid. Summed up: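 Immortalized glaucomatous trabecular meshwork (GTM-3) cells expressing endogenous levels of sGC were used. cGMP was read across a dose range. EC50 and Emax were derived from the dose-response curve.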

As for `Cc1cc2c(c(-c3cccc(-n4ncc(C(=O)O)c4C(F)(F)F)n3)c1)C(Nc1ccc(C3CCN(C(=O)C4CC4)CC3)cc1C)CC2` (single isomer, unassigned; (-)) [listing 1 of 2 here], the EC50 in assay [1] was 24 nM.
Regarding `Cc1cc(C2CCNCC2)ccc1OCc1ccsc1-c1cccc(-n2ncc(C(=O)O)c2C(F)(F)F)n1`, in the assay filed under Homo sapiens [2], the Emax is 73%. The 50% effective concentration (EC50) in assay [1] (CHO-K1, 1 h) turned out to be 4200 nM.
`Cc1cc(C2CCN(C(=O)C3CC3)CC2)ccc1OC1CCc2cccc(-c3cccc(-n4ncc(C(=O)O)c4C(F)(F)F)n3)c21` (single isomer, unassigned; (-)) [listing 1 of 2 here]: in assay [1], the concentration giving a half-maximal response (EC50) is 7 nM.
On to `Cc1cc(C2CCN(C(=O)C3CC3)CC2)ccc1NC1CCc2cccc(-c3cccc(-n4ncc(C(=O)O)c4C(F)(F)F)n3)c21` (single isomer, unassigned; (-)), for which the maximal response (Emax) in the assay filed under Homo sapiens [2] was determined as 101%; in the assay filed under Homo sapiens [3] it was 97%.
Consider `Cc1c(C(=O)O)cnn1-c1nc(-c2cccc(C(F)(F)F)c2)cs1`, for which, in the assay listed under Homo sapiens [2], the Emax came to 105%. Further, in assay [1] (CHO-K1, 1 h), the 50% effective concentration (EC50) was 162 nM.
The corresponding values for `CCC(=O)N1CCC(c2ccc(OCc3ccsc3-c3cccc(-n4ncc(C(=O)O)c4C(F)(F)F)n3)cc2)CC1` are 101% and 25 nM.
In the case of `CCc1cc(OCC2=C(c3cccc(-n4ncc(C(=O)O)c4C)n3)CCCC2C)ccc1C1CCN(C(=O)C2CC2)CC1` (stereo in doubt; (-)-24) [listing 1 of 2 here], the maximal response (Emax) in the assay listed under Homo sapiens [2] worked out at 101%.
The same measure, in the same setting: with `Cc1cc(C2CCN(C(=O)C3CC3)CC2)ccc1OC1CCc2cccc(-c3cccc(-n4ncc(C(=O)O)c4C(F)(F)F)n3)c21` (single isomer, unassigned; (-)) [listing 2 of 2 here] the figure was 100%.
As for `CCc1cc(OCC2=C(c3cccc(-n4ncc(C(=O)O)c4C(F)(F)F)n3)CCCC2C)ccc1C1CCN(C(=O)C2CC2)CC1` (single isomer, unassigned; (+)), the results for the maximal response (Emax) in the assay listed under Homo sapiens [2] and in the assay filed under Homo sapiens [3] were 102% and 85%, respectively.
As to `Cc1cc(C2CCN(CC3CC3)CC2)ccc1OCc1ccsc1-c1cccc(-n2ncc(C(=O)O)c2C(F)(F)F)n1`, the Emax in the assay filed under Homo sapiens [2] amounted to 88%. Besides, the concentration giving a half-maximal response (EC50) in assay [1] (CHO-K1, 1 h) is 430 nM.
Regarding `Cc1cc(C2CCN(C(=O)C3CC3)CC2)ccc1NC1CCc2cccc(-c3cccc(-n4ncc(C(=O)O)c4C(F)(F)F)n3)c21` (single isomer, unassigned; (+)), the values for the maximal response (Emax) in the assay filed under Homo sapiens [2] and in the assay listed under Homo sapiens [3] were 100% and 89%, respectively.
As to `Cc1cc(C2CCN(C(=O)C3CC3)CC2)ccc1NC1CCc2cccc(-c3cccc(-n4ncc(C(=O)O)c4C)n3)c21` (stereo in doubt; (-)-23), the maximal response (Emax) in the assay listed under Homo sapiens [2] was determined as 102%; in the assay listed under Homo sapiens [3] it was 82%.
As for `Cc1cc2c(c(-c3cccc(-n4ncc(C(=O)O)c4C(F)(F)F)n3)c1)C(Nc1ccc(C3CCN(C(=O)C4CC4)CC3)cc1C)CC2` (single isomer, unassigned; (-)) [listing 2 of 2 here], the Emax in the assay listed under Homo sapiens [2] worked out at 99%.
Turning to `CCc1cc(OCC2=C(c3cccc(-n4ncc(C(=O)O)c4C)n3)CCCC2C)ccc1C1CCN(C(=O)C2CC2)CC1` (stereo in doubt; (-)-24) [listing 2 of 2 here], the EC50 in assay [1] came to 3 nM.
As for `Cc1cc(C2CCN(C(=O)C3CC3)CC2)ccc1OCc1ccsc1-c1cccc(-n2ncc(C(=O)O)c2C(F)(F)F)n1`, in the assay listed under Homo sapiens [2], the maximal response (Emax) amounted to 102%. Moreover, in assay [1] (CHO-K1, 1 h), the half-maximal effective concentration (EC50) was 4.5 nM.
The corresponding values for `Cc1cc(C2CCN(C(=O)C3CC3)CC2)ccc1OCC1=C(c2cccc(-n3ncc(C(=O)O)c3C(F)(F)F)n2)CCC1` are 101% and 2.5 nM.
Consider `CCc1cc(OCC2=C(c3cccc(-n4ncc(C(=O)O)c4C(F)(F)F)n3)CCCC2C)ccc1C1CCN(C(=O)C2CC2)CC1` (stereo in doubt; (-)-17), for which the maximal response (Emax) was 100% in the assay filed under Homo sapiens [2] and 63% in the assay filed under Homo sapiens [3].
Turning to `Cc1cc2c(c(-c3cccc(-n4ncc(C(=O)O)c4C(F)(F)F)n3)c1)C(Nc1ccc(C3CCN(C(=O)C4CC4)CC3)cc1C)CC2` (single isomer, unassigned; (+)), the Emax in the assay listed under Homo sapiens [2] was 101%; in the assay filed under Homo sapiens [3], 85%.
Consider `O=C(Nc1ccc(S(=O)(=O)N2CCOCC2)cc1)c1cc(Cl)ccc1NS(=O)(=O)c1ccc(Cl)s1`, for which, in the assay filed under Homo sapiens [2], the Emax came to 95%. For the same compound, the EC50 in assay [1] (CHO-K1, 1 h) was found to be 870 nM.

A word on the EC50: it is the concentration that produces a half-maximal response. What is called Emax is the maximal effect, on the per cent scale that the assay sets.
